Experimental data reported in ChEMBL document CHEMBL3286116, “Synthesis, biological evaluation and structure-activity correlation study of a series of imidazol-based compounds as Candida albicans inhibitors” (Eur J Med Chem, 2014).
Converted amounts (≈) assume the structure as drawn.

Experiments:
Candida albicans [1] = assay: Antifungal activity against Candida albicans ATCC 90028 after 48 hrs by CLSI broth microdilution method; type: functional; settings: ATCC 90028, 48 h
Method in brief: (§1)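 Yeast CLSI broth microdilution (M27-A3). Compounds dissolved in DMSO at 100× the top test concentration, then diluted as serial two-fold dilutions in RPMI 1640 to final 0.125–64. Inoculum was 1.0–1.5 × 10^3 cells mL−1, incubated at 35 °C and read for growth at 48 h. MIC is the lowest concentration giving ≥50% growth inhibition versus growth control. Reported as the median of five replicates and as the geometric mean.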

Candida albicans [2] = assay: Antifungal activity against Candida albicans ATCC 20891 after 48 hrs by CLSI broth microdilution method; type: functional; settings: ATCC 20891, 48 h; method in brief: as §1
Candida albicans [3] = assay: Antifungal activity against Candida albicans PMC 1011 after 48 hrs by CLSI broth microdilution method; type: functional; settings: PMC 1011, 48 h; method in brief: as §1
Pichia kudriavzevii [4] = assay: Antifungal activity against Candida krusei DSM 6128 after 48 hrs by CLSI broth microdilution method; type: functional; settings: DSM 6128, 48 h; method in brief: as §1
Pichia kudriavzevii [5] = assay: Antifungal activity against Candida krusei PMC 0613 after 48 hrs by CLSI broth microdilution method; type: functional; settings: PMC 0613, 48 h; method in brief: as §1
Candida tropicalis [6] = assay: Antifungal activity against Candida tropicalis PMC 0910 after 48 hrs by CLSI broth microdilution method; type: functional; settings: PMC 0910, 48 h; method in brief: as §1
Candida tropicalis [7] = assay: Antifungal activity against Candida tropicalis DSM 11953 after 48 hrs by CLSI broth microdilution method; type: functional; settings: DSM 11953, 48 h; method in brief: as §1
Candida parapsilosis [8] = assay: Antifungal activity against Candida parapsilosis DSM 11224 after 48 hrs by CLSI broth microdilution method; type: functional; settings: Lodderomyces parapsilosis, DSM 11224, 48 h; method in brief: as §1
Candida parapsilosis [9] = assay: Antifungal activity against Candida parapsilosis ATCC 22019 after 48 hrs by CLSI broth microdilution method; type: functional; settings: Lodderomyces parapsilosis, ATCC 22019, 48 h; method in brief: as §1
Nakaseomyces glabratus [10] = assay: Antifungal activity against Candida glabrata PMC 0805 after 48 hrs by CLSI broth microdilution method; type: functional; settings: PMC 0805, 48 h; method in brief: as §1
Nakaseomyces glabratus [11] = assay: Antifungal activity against Candida glabrata PMC 0807 after 48 hrs by CLSI broth microdilution method; type: functional; settings: PMC 0807, 48 h; method in brief: as §1
Cryptococcus neoformans [12] = assay: Antifungal activity against Cryptococcus neoformans PMC 2123 after 72 hrs by CLSI broth microdilution method; type: functional; settings: PMC 2123, 72 h
Method in brief: (§2)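 Cryptococcus neoformans tested by CLSI broth microdilution in RPMI 1640, with serial two-fold dilutions from DMSO stocks at 100× the top concentration, final 0.125–64. Inoculum was 1.0–1.5 × 10^3 cells mL−1 at 35 °C, with growth read at 72 h. MIC is the lowest concentration with ≥50% growth inhibition versus control. Median of five replicates, plus geometric mean.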

Cryptococcus neoformans [13] = assay: Antifungal activity against Cryptococcus neoformans PMC 2136 after 72 hrs by CLSI broth microdilution method; type: functional; settings: PMC 2136, 72 h; method in brief: as §2
Cryptococcus neoformans [14] = assay: Antifungal activity against Cryptococcus neoformans PMC 2115 after 72 hrs by CLSI broth microdilution method; type: functional; settings: PMC 2115, 72 h; method in brief: as §2
Cryptococcus neoformans [15] = assay: Antifungal activity against Cryptococcus neoformans PMC 2103 after 72 hrs by CLSI broth microdilution method; type: functional; settings: PMC 2103, 72 h; method in brief: as §2
Cryptococcus neoformans [16] = assay: Antifungal activity against Cryptococcus neoformans PMC 2107 after 72 hrs by CLSI broth microdilution method; type: functional; settings: PMC 2107, 72 h; method in brief: as §2
Cryptococcus neoformans [17] = assay: Antifungal activity against Cryptococcus neoformans PMC 2102 after 72 hrs by CLSI broth microdilution method; type: functional; settings: PMC 2102, 72 h; method in brief: as §2
Cryptococcus neoformans [18] = assay: Antifungal activity against Cryptococcus neoformans DSM 11959 after 72 hrs by CLSI broth microdilution method; type: functional; settings: DSM 11959, 72 h; method in brief: as §2
Cryptococcus neoformans [19] = assay: Antifungal activity against Cryptococcus neoformans PMC 2111 after 72 hrs by CLSI broth microdilution method; type: functional; settings: PMC 2111, 72 h; method in brief: as §2
[20] = system: Trichophyton mentagrophytes; assay: Antifungal activity against Trichophyton mentagrophytes DSM 4870 after 72 hrs by CLSI broth microdilution method; type: functional; settings: DSM 4870, 72 h
Method in brief: (§3)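 Dermatophytes tested by CLSI broth microdilution for filamentous fungi (M38-A2). Serial two-fold dilutions of DMSO-dissolved compound in RPMI 1640, final 0.125–64. Inoculum was 0.4–5 × 10^4 CFU mL−1, incubated at 35 °C and read at 72 h. MIC80 is the lowest concentration giving ≥80% growth inhibition versus growth control. Median of five replicates, plus geometric mean.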

[21] = system: Trichophyton mentagrophytes; assay: Antifungal activity against Trichophyton mentagrophytes PMC 6515 after 72 hrs by CLSI broth microdilution method; type: functional; settings: PMC 6515, 72 h; method in brief: as §3
[22] = system: Trichophyton mentagrophytes; assay: Antifungal activity against Trichophyton mentagrophytes PMC 6531 after 72 hrs by CLSI broth microdilution method; type: functional; settings: PMC 6531, 72 h; method in brief: as §3
[23] = system: Trichophyton mentagrophytes; assay: Antifungal activity against Trichophyton mentagrophytes PMC 6509 after 72 hrs by CLSI broth microdilution method; type: functional; settings: PMC 6509, 72 h; method in brief: as §3
[24] = system: Trichophyton mentagrophytes; assay: Antifungal activity against Trichophyton mentagrophytes PMC 6503 after 72 hrs by CLSI broth microdilution method; type: functional; settings: PMC 6503, 72 h; method in brief: as §3
[25] = system: Trichophyton mentagrophytes; assay: Antifungal activity against Trichophyton mentagrophytes PMC 6552 after 72 hrs by CLSI broth microdilution method; type: functional; settings: PMC 6552, 72 h; method in brief: as §3
Nannizzia gypsea [26] = assay: Antifungal activity against Microsporum gypseum PMC 7303 after 72 hrs by CLSI broth microdilution method; type: functional; settings: PMC 7303, 72 h; method in brief: as §3
Nannizzia gypsea [27] = assay: Antifungal activity against Microsporum gypseum PMC 7331 after 72 hrs by CLSI broth microdilution method; type: functional; settings: PMC 7331, 72 h; method in brief: as §3
Nannizzia gypsea [28] = assay: Antifungal activity against Microsporum gypseum DSM 3824 after 72 hrs by CLSI broth microdilution method; type: functional; settings: DSM 3824, 72 h; method in brief: as §3
Candida albicans [29] = assay: Antifungal activity against Candida albicans PMC 1040R after 48 hrs by CLSI broth microdilution method; type: functional; method in brief: as §1
Candida albicans [30] = assay: Antifungal activity against Candida albicans PMC 1041R after 48 hrs by CLSI broth microdilution method; type: functional; method in brief: as §1
Nakaseomyces glabratus [31] = assay: Antifungal activity against Candida glabrata PMC 0850R after 48 hrs by CLSI broth microdilution method; type: functional; method in brief: as §1
Nakaseomyces glabratus [32] = assay: Antifungal activity against Candida glabrata PMC 0851R after 48 hrs by CLSI broth microdilution method; type: functional; method in brief: as §1
Nakaseomyces glabratus [33] = assay: Antifungal activity against Candida glabrata PMC 0852R after 48 hrs by CLSI broth microdilution method; type: functional; method in brief: as §1
Nakaseomyces glabratus [34] = assay: Antifungal activity against Candida glabrata PMC 0853R after 48 hrs by CLSI broth microdilution method; type: functional; method in brief: as §1
Candida albicans [35] = assay: Antifungal activity against Candida albicans PMC 1042R after 48 hrs by CLSI broth microdilution method; type: functional; method in brief: as §1
[36] = Cytotoxicity against human A549 cells after 48 hrs by MTT assay; type: cell-based
Method in brief: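 A549 cells (ATCC CCL-185) seeded at 2 × 10^4/well in phenol-red-free RPMI 1640 with 10% FBS, L-glutamine, penicillin and streptomycin, at 37 °C and 5% CO2. Exposed 48 h to DMSO-dissolved compounds (final 16–256; at least five concentrations, triplicate). MTT added for 3–4 h, crystals solubilized, OD read at 570 nm. CC50 taken versus the DMSO control. Mean ± SD of two independent experiments.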

Candida albicans [37] = assay: Antifungal activity against Candida albicans ATCC 24433 after 48 hrs by CLSI broth microdilution method; type: functional; settings: ATCC 24433, 48 h; method in brief: as §1
Candida albicans [38] = assay: Antifungal activity against Candida albicans ATCC 3153 after 48 hrs by CLSI broth microdilution method; type: functional; settings: ATCC 3153, 48 h; method in brief: as §1
Candida albicans [39] = assay: Antifungal activity against Candida albicans ATCC 10231 after 48 hrs by CLSI broth microdilution method; type: functional; settings: ATCC 10231, 48 h; method in brief: as §1
Candida albicans [40] = assay: Antifungal activity against Candida albicans ATCC 76615 after 48 hrs by CLSI broth microdilution method; type: functional; settings: ATCC 76615, 48 h; method in brief: as §1
Candida albicans [41] = assay: Antifungal activity against Candida albicans ATCC 10261 after 48 hrs by CLSI broth microdilution method; type: functional; settings: ATCC 10261, 48 h; method in brief: as §1

MIC50 (Candida albicans [1]): 0.5 µg/mL (≈ 1.12 µM) | MIC50 (Candida albicans [2]): 0.5 µg/mL (≈ 1.12 µM) | MIC50 (Candida albicans [3]): 0.25 µg/mL (≈ 0.561 µM) | MIC50 (Pichia kudriavzevii [4]): 4 µg/mL (≈ 8.98 µM) | MIC50 (Pichia kudriavzevii [5]): 1 µg/mL (≈ 2.25 µM) | MIC50 (Candida tropicalis [6]): 4 µg/mL (≈ 8.98 µM) | MIC50 (Candida tropicalis [7]): 4 µg/mL (≈ 8.98 µM) | MIC50 (Candida parapsilosis [8]): 1 µg/mL (≈ 2.25 µM) | MIC50 (Candida parapsilosis [9]): 1 µg/mL (≈ 2.25 µM) | MIC50 (Nakaseomyces glabratus [10]): 1 µg/mL (≈ 2.25 µM) | MIC50 (Nakaseomyces glabratus [11]): 8 µg/mL (≈ 18 µM) | MIC50 (Cryptococcus neoformans [12]): 4 µg/mL (≈ 8.98 µM) | MIC50 (Cryptococcus neoformans [13]): 4 µg/mL (≈ 8.98 µM) | MIC50 (Cryptococcus neoformans [14]): 4 µg/mL (≈ 8.98 µM) | MIC50 (Cryptococcus neoformans [15]): 4 µg/mL (≈ 8.98 µM) | MIC50 (Cryptococcus neoformans [16]): 4 µg/mL (≈ 8.98 µM) | MIC50 (Cryptococcus neoformans [17]): 4 µg/mL (≈ 8.98 µM) | MIC50 (Cryptococcus neoformans [18]): 2 µg/mL (≈ 4.49 µM) | MIC50 (Cryptococcus neoformans [19]): 2 µg/mL (≈ 4.49 µM) | MIC80 [20]: 8 µg/mL (≈ 18 µM) | MIC80 [21]: 4 µg/mL (≈ 8.98 µM) | MIC80 [22]: 8 µg/mL (≈ 18 µM) | MIC80 [23]: 8 µg/mL (≈ 18 µM) | MIC80 [24]: 2 µg/mL (≈ 4.49 µM) | MIC80 [25]: 1 µg/mL (≈ 2.25 µM) | MIC80 (Nannizzia gypsea [26]): 2 µg/mL (≈ 4.49 µM) | MIC80 (Nannizzia gypsea [27]): 2 µg/mL (≈ 4.49 µM) | MIC80 (Nannizzia gypsea [28]): 8 µg/mL (≈ 18 µM) | MIC50 (Candida albicans [29]): 32 µg/mL (≈ 71.9 µM) | MIC50 (Candida albicans [30]): 8 µg/mL (≈ 18 µM) | MIC50 (Nakaseomyces glabratus [31]): 8 µg/mL (≈ 18 µM) | MIC50 (Nakaseomyces glabratus [32]): 8 µg/mL (≈ 18 µM) | MIC50 (Nakaseomyces glabratus [33]): 4 µg/mL (≈ 8.98 µM) | MIC50 (Nakaseomyces glabratus [34]): 4 µg/mL (≈ 8.98 µM) | MIC50 (Candida albicans [35]): 4 µg/mL (≈ 8.98 µM) | MIC50 (Candida albicans [37]): 1 µg/mL (≈ 2.25 µM) | MIC50 (Candida albicans [38]): 0.5 µg/mL (≈ 1.12 µM) | MIC50 (Candida albicans [39]): 0.5 µg/mL (≈ 1.12 µM) | MIC50 (Candida albicans [40]): 2 µg/mL (≈ 4.49 µM) | MIC50 (Candida albicans [41]): 0.5 µg/mL (≈ 1.12 µM)
Compound: O=C(OC(Cn1ccnc1)c1ccc(Cl)cc1)N1CCN(c2ccc(Cl)cc2)CC1 (stereo unspecified)
CC50 at 48 h [36]: 82.2 µg/mL (≈ 185 µM)
